Experimental data reported in ChEMBL document CHEMBL1154052, “Design, synthesis and primary activity evaluation of L-arginine derivatives as amino-peptidase N/CD13 inhibitors” (Bioorg Med Chem, 2009).

Experiments:
[1] = Selectivity ratio of IC50 for MMP2 to IC50 for aminopeptidase N in pig kidney microsome
Aminopeptidase N = biological target: T1, Aminopeptidase N (Sus scrofa, UniProt P15145); experiment: Inhibition of aminopeptidase N in pig kidney microsome by spectrophotometry; type: microsomes
T1 sequence (P15145 whole entry): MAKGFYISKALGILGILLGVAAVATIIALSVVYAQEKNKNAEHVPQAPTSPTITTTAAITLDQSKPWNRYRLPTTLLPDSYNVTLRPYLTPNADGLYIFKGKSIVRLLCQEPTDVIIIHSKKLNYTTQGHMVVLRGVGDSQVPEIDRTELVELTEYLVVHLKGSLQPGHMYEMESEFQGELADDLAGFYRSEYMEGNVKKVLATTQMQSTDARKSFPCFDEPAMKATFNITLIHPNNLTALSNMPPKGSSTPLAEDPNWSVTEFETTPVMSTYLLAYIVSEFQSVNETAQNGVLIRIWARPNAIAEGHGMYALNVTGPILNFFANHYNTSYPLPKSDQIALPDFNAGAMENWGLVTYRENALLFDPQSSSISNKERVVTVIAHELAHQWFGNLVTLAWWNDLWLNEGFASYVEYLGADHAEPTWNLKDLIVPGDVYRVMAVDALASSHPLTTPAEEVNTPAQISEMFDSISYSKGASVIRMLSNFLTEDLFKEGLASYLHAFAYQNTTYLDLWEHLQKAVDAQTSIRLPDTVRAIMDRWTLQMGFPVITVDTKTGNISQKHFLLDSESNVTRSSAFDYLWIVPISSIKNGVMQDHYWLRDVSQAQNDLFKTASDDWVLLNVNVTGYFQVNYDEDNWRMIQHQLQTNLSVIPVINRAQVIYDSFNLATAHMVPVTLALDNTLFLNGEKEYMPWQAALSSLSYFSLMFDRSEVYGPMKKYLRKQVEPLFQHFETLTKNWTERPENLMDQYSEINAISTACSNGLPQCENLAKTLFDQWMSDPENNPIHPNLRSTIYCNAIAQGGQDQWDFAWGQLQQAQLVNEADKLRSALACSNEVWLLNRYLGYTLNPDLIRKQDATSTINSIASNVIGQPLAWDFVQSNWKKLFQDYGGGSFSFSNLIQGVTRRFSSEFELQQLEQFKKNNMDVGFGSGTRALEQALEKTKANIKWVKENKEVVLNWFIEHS
In short: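 Porcine kidney microsomal aminopeptidase (4 μg/mL final) preincubated with inhibitor for 30 min at room temperature in 50 mM PBS, pH 7.2. Inhibitor solutions made in assay buffer and adjusted to pH 7.5. Substrate L-Leu-p-nitroanilide. IC50 determined.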

[2] = biological target: 72 kDa type IV collagenase (Homo sapiens, UniProt P08253); experiment: Inhibition of MMP2
In short: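 MMP-2 (gelatinase A) incubated with substrate and inhibitor in 50 mmol/L sodium borate, pH 8.5, 30 min at 37 °C. 0.03% TNBS then added and incubated a further 20 min. Absorbance read at 450 nm.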

Sequence of 72 kDa type IV collagenase (P08253 whole entry): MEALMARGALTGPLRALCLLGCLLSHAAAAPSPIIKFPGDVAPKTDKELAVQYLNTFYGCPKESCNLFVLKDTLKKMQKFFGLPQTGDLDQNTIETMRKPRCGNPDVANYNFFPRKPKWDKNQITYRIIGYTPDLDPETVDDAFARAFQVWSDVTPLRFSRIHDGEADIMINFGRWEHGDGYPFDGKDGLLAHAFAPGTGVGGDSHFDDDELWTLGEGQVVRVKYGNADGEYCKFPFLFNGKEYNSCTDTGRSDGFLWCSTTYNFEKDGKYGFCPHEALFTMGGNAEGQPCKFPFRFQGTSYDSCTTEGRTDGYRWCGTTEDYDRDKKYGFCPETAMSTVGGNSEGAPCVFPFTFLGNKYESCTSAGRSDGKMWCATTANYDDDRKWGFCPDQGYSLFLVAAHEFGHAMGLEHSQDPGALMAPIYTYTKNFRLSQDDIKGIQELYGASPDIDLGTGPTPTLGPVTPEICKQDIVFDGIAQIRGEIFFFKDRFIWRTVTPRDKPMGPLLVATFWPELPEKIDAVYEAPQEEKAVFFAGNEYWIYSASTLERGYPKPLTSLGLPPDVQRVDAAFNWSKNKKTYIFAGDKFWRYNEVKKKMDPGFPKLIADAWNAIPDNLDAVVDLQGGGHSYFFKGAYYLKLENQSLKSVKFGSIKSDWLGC

| Compound | Ratio IC50 [1] | IC50 (Aminopeptidase N) [µM] | IC50 [2] [µM] |
| --- | --- | --- | --- |
| N=C(NCCC[C@H](NC(=O)c1ccc2ccccc2c1)C(=O)NO)N[N+](=O)[O-] | 5.9 | – | – |
| N=C(NCCC[C@H](NC(=O)c1cccs1)C(=O)NO)N[N+](=O)[O-] | 2.6 | – | – |
| N=C(NCCC[C@H](NC(=O)c1ccccc1I)C(=O)NO)N[N+](=O)[O-] | 8 | 21.9 | 176 |
| Cc1ccccc1C(=O)N[C@@H](CCCNC(=N)N[N+](=O)[O-])C(=O)NO | 9.3 | 221 | 2070 |
| N=C(NCCC[C@H](NC(=O)c1ccc(Cl)c(Cl)c1)C(=O)NO)N[N+](=O)[O-] | 5.8 | 33.5 | 194 |
| N=C(NCCC[C@H](NS(=O)(=O)c1ccccc1)C(=O)NO)N[N+](=O)[O-] | 1.7 | – | – |
| N=C(NCCC[C@H](NC(=O)c1ccccc1)C(=O)NO)N[N+](=O)[O-] | 8.6 | 80.6 | 693 |
| N=C(NCCC[C@H](NC(=O)/C=C/c1ccccc1)C(=O)NO)N[N+](=O)[O-] | 0.04 | 1010 | 36.7 |
| N=C(NCCC[C@H](NC(=O)c1ccc(Cl)cc1)C(=O)NO)N[N+](=O)[O-] | 1.1 | 215 | 238 |
| N=C(NCCC[C@H](NC(=O)c1cccc(Cl)c1)C(=O)NO)N[N+](=O)[O-] | 0.4 | 202 | 89.2 |
| N=C(NCCC[C@H](NC(=O)c1cccc([N+](=O)[O-])c1)C(=O)NO)N[N+](=O)[O-] | 2.3 | 43.4 | 102 |
| NC(=N[N+](=O)[O-])NCCC[C@H](NC(=O)c1ccc(Br)cc1)C(=O)NO | – | 443 | 484 |
| N=C(NCCC[C@H](NC(=O)c1ccc(Br)cc1)C(=O)NO)N[N+](=O)[O-] | 1.1 | – | – |
| COc1ccccc1C(=O)N[C@@H](CCCNC(=N)N[N+](=O)[O-])C(=O)NO | 3.2 | 78.4 | 253 |
| COc1ccc(C(=O)N[C@@H](CCCNC(N)=N[N+](=O)[O-])C(=O)NO)cc1OC | – | 26.9 | 346 |
| NC(=N[N+](=O)[O-])NCCC[C@H](NC(=O)c1cccs1)C(=O)NO | – | 85.7 | 226 |
| NC(=N[N+](=O)[O-])NCCC[C@H](NC(=O)c1ccccc1Cl)C(=O)NO | – | 20.4 | 150 |
| N=C(NCCC[C@H](NC(=O)c1ccc(Br)c([N+](=O)[O-])c1)C(=O)NO)N[N+](=O)[O-] | 46.3 | – | – |

| Compound | Ratio IC50 [1] | IC50 (Aminopeptidase N) [µM] | IC50 [2] [µM] |
| --- | --- | --- | --- |
| COc1cccc(C(=O)N[C@@H](CCCNC(=N)N[N+](=O)[O-])C(=O)NO)c1 | 9.1 | 16.5 | 151 |
| Cc1cccc(C(=O)N[C@@H](CCCNC(=N)N[N+](=O)[O-])C(=O)NO)c1 | 14.6 | 42.8 | 623 |
| N=C(NCCC[C@H](NC(=O)c1ccc(Cl)cc1Cl)C(=O)NO)N[N+](=O)[O-] | 65.8 | 5.3 | 349 |
| COc1ccc(C(=O)N[C@@H](CCCNC(=N)N[N+](=O)[O-])C(=O)NO)cc1 | 5.4 | – | – |
| Cc1ccc(S(=O)(=O)N[C@@H](CCCNC(=N)N[N+](=O)[O-])C(=O)NO)cc1 | 0.3 | – | – |
| COc1cc(C(=O)N[C@@H](CCCNC(N)=N[N+](=O)[O-])C(=O)NO)cc(OC)c1OC | – | 271 | 41.1 |
| COc1ccc(C(=O)N[C@@H](CCCNC(N)=N[N+](=O)[O-])C(=O)NO)cc1 | – | 60.2 | 322 |
| N=C(NCCC[C@H](NC(=O)c1ccc([N+](=O)[O-])cc1)C(=O)NO)N[N+](=O)[O-] | 12.8 | 15.9 | 204 |
| N=C(NCCC[C@H](NC(=O)CCc1ccccc1)C(=O)NO)N[N+](=O)[O-] | 4.9 | 332 | 1640 |
| COc1cc(C(=O)N[C@@H](CCCNC(=N)N[N+](=O)[O-])C(=O)NO)cc(OC)c1OC | 0.2 | – | – |
| NC(=N[N+](=O)[O-])NCCC[C@H](NS(=O)(=O)c1ccccc1)C(=O)NO | – | 60.2 | 100 |
| NC(=N[N+](=O)[O-])NCCC[C@H](NC(=O)c1ccc(Br)c([N+](=O)[O-])c1)C(=O)NO | – | 5.1 | 236 |
| COc1ccc(C(=O)N[C@@H](CCCNC(=N)N[N+](=O)[O-])C(=O)NO)cc1OC | 12.8 | – | – |
| Cc1ccc(S(=O)(=O)N[C@@H](CCCNC(N)=N[N+](=O)[O-])C(=O)NO)cc1 | – | 109 | 28.9 |
| N=C(NCCC[C@H](NC(=O)c1ccccc1Cl)C(=O)NO)N[N+](=O)[O-] | 7.3 | – | – |
| NC(=N[N+](=O)[O-])NCCC[C@H](NC(=O)Cc1ccccc1)C(=O)NO | – | 1660 | 8.7 |
| N=C(NCCC[C@H](NC(=O)Cc1ccccc1)C(=O)NO)N[N+](=O)[O-] | 0.05 | – | – |
| NC(=N[N+](=O)[O-])NCCC[C@H](NC(=O)c1ccc2ccccc2c1)C(=O)NO | – | 14.6 | 85.5 |
